Hits are enriched below; roughly 2.9% of the tested compounds scored in any of these assays.
TRPC4 act = activators of mouse TRPC4 channel; Q9QUQ5; HEK293 TRPC4beta/mu-opioid, Fluo4 calcium fluorescence; active compounds read high; B-score at 10 µM; actives 0.49% (n = 310,000); AID 2237;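 active = B-score above 5 SD of library B-scores, and initial fluorescence ratio not above library mean plus 5 SD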;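 note: positive B-score marks a calcium rise read as TRPC4 activation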
Target sequence (Q9QUQ5 whole entry, looked up): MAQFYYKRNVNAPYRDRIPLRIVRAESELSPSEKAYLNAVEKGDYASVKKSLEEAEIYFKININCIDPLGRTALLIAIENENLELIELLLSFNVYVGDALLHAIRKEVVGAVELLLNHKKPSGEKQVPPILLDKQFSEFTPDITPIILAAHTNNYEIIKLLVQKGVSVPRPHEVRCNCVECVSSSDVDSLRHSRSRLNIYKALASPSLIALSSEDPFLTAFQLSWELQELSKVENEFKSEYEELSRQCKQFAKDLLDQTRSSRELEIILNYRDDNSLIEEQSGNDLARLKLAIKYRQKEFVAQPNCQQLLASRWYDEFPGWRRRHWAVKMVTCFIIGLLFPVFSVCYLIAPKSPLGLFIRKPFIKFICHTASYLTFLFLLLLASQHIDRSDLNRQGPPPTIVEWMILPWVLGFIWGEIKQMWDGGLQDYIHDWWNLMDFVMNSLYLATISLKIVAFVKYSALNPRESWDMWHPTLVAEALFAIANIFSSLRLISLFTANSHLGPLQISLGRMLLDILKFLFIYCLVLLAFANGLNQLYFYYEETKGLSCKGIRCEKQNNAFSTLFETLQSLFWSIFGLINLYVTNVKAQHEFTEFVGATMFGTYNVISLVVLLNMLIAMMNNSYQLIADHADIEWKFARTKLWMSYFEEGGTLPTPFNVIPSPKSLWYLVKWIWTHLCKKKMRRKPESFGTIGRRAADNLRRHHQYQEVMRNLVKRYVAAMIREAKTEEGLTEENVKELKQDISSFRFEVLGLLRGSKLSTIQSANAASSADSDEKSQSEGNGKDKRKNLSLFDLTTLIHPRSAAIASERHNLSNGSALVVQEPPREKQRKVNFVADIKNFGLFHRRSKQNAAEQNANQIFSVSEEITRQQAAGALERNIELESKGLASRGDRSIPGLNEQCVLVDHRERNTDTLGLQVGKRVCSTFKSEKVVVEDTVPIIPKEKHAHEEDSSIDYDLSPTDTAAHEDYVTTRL
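Test system: HEK293 cells stably co-expressing mouse TRPC4beta and mu-opioid receptor | Schedule: Fluo4 dye loading 45 min at room temperature, 110 s recording | Measured by: Kinetic Fluo4 calcium fluorescence, 5 s baseline at 1 Hz | Evaluation: B score of integrated ratio | Controls: Buffer (low) and maximal DAMGO (high)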
TRPC4 PAM = TRPC4 (mouse) allosteric potentiation; B-score at 10 µM; actives 0.42% (n = 310,000); Q9QUQ5; HEK293 TRPC4beta/mu-opioid, DAMGO EC20, Fluo-4 Ca2+ flux; active compounds read high;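 active = B-score of calcium response area above 5 SD of library B-scores, with initial fluorescence ratio within 5 SD of library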
TRPC6 act = activators of mouse TRPC6 channel. Q61143. HEK293-TRPC6 membrane potential dye fluorescence; active compounds read high. B-score at 10 µM. actives 0.13% (n = 310,000). AID 2550;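 active = B-score of the integrated fluorescence ratio above library mean plus 3 SD, and starting fluorescence ratio within library mean plus 5 SD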;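 note: higher score means more depolarization so channel activation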
Kir21 block = inhibitors of mouse Kir2.1 inward-rectifier potassium channel. P35561. HEK293-Kir2.1, FluxOR thallium flux fluorescence; active compounds read low. B-score at 10 µM. AID 1672. actives 0.85% (n = 310,000);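 active = fluorescence ratio B-score at or below minus 3 SD of library scores, with starting-brightness B-score within 2 SD, cut at about -4.2 in these data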;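 note: channel flux triggered by added potassium and thallium sulfate stimulus; B-score of peak minus minimum fluorescence over baseline after thallium stimulus; more negative B-score means stronger Kir2.1 block with less thallium influx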
TRPC4 block = inhibitors of mouse TRPC4 channel; HEK293 TRPC4beta/mu-opioid, DAMGO-evoked Fluo4 calcium flux; active compounds read low; B-score at 10 µM; actives 0.39% (n = 300,000);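 active = B-score over 3 SD under the library average, no early fluorescence shift, positive overall ratio signal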
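Material: HEK293 cells with stable TRPC4beta plus mu-opioid receptor expression; probe or stimulus: DAMGO in two steps, submaximal then maximal; technique: Fluo4 calcium fluorescence by kinetic imaging, 5 s 1 Hz baseline; measure: integrated fluorescence ratio relative to baseline, converted to per-well B score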
TRPC6 inh = inhibitors of mouse TRPC6 channel; Q61143; HEK293-TRPC6, membrane potential dye, ACh-evoked depolarization; active compounds read low; B-score at 10 µM; actives 1.1% (n = 310,000);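 active = B-score under library mean minus 3 SD, initial fluorescence not abnormally high, positive integrated signal ratio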;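 note: B-score derived from integrated fluorescence ratio over the kinetic read; more negative B-score means stronger inhibition of depolarization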
TRPC4 spec 2 = mouse TRPC4 off-target activity of TRPC6 inhibitors, second screen; shares compounds with TRPC6 inh; HEK293 TRPC4/MOR, membrane potential dye fluorescence; channel activated by saturating DAMGO dose; actives 42% (n = 920); AID 2776; inhibition, % at 10 µM;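 active = compounds whose fluorescence signal differed from control wells by over 3 SD, either direction, in both duplicate plates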
TRPC4 spec = mouse TRPC4 off-target activity of TRPC6 inhibitors; actives 61% (n = 920); AID 2777; shares compounds with TRPC6 inh; activity change, negative = inhibition, % at 10 µM; HEK293 TRPC4/mu-opioid, membrane potential fluorescence;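 active = rise or fall in signal beyond 3 SD of buffer-only wells in both replicate plates, either sign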;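 note: integrated kinetic ratio of fluorescence range over baseline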
HEK293 MPD ctr 2-1 = second check of TRPC6 inhibitor effects in parental HEK293 cells; shares compounds with TRPC6 inh; actives 31% (n = 920); parental HEK293 membrane potential dye fluorescence; maximal acetylcholine challenge after compound addition; AID 2779; signal change vs control, % at 10 µM;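 active = membrane potential signal moving either way by over 3 SD of the maximum-effect control, in both duplicate plates, meaning non-specific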
HEK293 MPD ctr-1 = parental HEK293 nonspecific activity of TRPC6 inhibitors | AID 2780 | parental HEK293 membrane potential dye fluorescence | shares compounds with TRPC6 inh | membrane potential signal change, % at 10 µM | actives 60% (n = 920);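 active = membrane potential signal shifting up or down by more than 3 SD of buffer-only wells, on both duplicate plates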
HEK293 MPD ctr-2 = parental HEK293 nonspecific activity of TRPC6 modulators | AID 488924 | membrane potential dye fluorescence | actives 51% (n = 2,400) | shares compounds with TRPC6 inh | membrane potential signal change, % at 10 µM;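 active = membrane potential signal moves up or down beyond 5 SD from buffer-only wells, on both duplicate plates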
HEK293 MPD ctr 2-2 = parental HEK293 nonspecific activity of TRPC6 modulators, second screen; membrane potential dye fluorescence; after compound, maximal acetylcholine stimulation; actives 14% (n = 2,400); shares compounds with TRPC6 inh; inhibition, % at 10 µM;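 active = membrane potential signal drops by more than 5 SD from the mean control signal, in both duplicate plates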
TRPC4 ctr mod = mouse TRPC4 off-target activity of TRPC6 modulators | AID 488927 | percent change from control (negative = decrease, positive = increase), % at 10 µM | HEK293 TRPC4/mu-opioid, membrane potential fluorescence | actives 69% (n = 2,400) | shares compounds with TRPC6 inh;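 active = membrane potential signal moved up or down beyond 5 SD of buffer control wells, in both duplicate plates, actives on both sides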
TRPC4/MOR inh 2 = second selectivity test of TRPC6 modulators against mouse TRPC4; shares compounds with TRPC6 inh; HEK293 TRPC4/mu-opioid, membrane potential dye fluorescence; stimulated with maximal-effect DAMGO; inhibition, % at 10 µM; actives 55% (n = 2,400); AID 488928;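 active = drop in membrane potential signal beyond 5 SD of the control wells in both duplicate plates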;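 note: TRPC4 counter screen for TRPC6 hits run under conditions tuned for TRPC6 not TRPC4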
TRPC6 inh conf = confirmation of mouse TRPC6 inhibitors. shares compounds with TRPC6 inh. HEK293-TRPC6, membrane potential dye, ACh-evoked depolarization. inhibition, % at 10 µM. actives 43% (n = 3,300). AID 488960;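 active = fluorescence ratio falls more than 5 SD below the full-stimulation control mean, in both duplicate runs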;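 note: integrated fluorescence ratio of peak minus minimum over baseline after agonist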
TRPC6 act confirm = mouse TRPC6 activator confirmation | shares compounds with TRPC6 inh | HEK293-TRPC6 membrane potential dye fluorescence, FDSS | activation, % at 10 µM | actives 11% (n = 2,800);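 active = ratio signal rise beyond 5 SD above unstimulated control wells' mean, seen in both duplicate runs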
Of the large screens only hits and unclear results are named; the others gave an inactive call (follow-up assays come after a bar, where shown).

O=C(COC(=O)c1ccc(Cl)cc1[N+](=O)[O-])NC(=O)c1ccccc1	TRPC6 inh -5.93 | HEK293 MPD ctr-2 inactive | HEK293 MPD ctr 2-2 inactive | TRPC4 ctr mod inactive | TRPC4/MOR inh 2 inactive | TRPC6 inh conf inactive | TRPC6 act confirm inactive
CC(Oc1ccc(Cl)cc1Cl)c1nc(-c2ccc(NC(=O)c3cccnc3)cc2)no1 (stereo unspecified)	none
Cc1cc(C)c2sc(N(CCCN(C)C)C(=O)c3ccc(Br)s3)nc2c1	TRPC6 inh -9.63 | TRPC4 spec 2 35.0% | TRPC4 spec -17.4% | HEK293 MPD ctr 2-1 inactive | HEK293 MPD ctr-1 inactive | TRPC6 inh conf 77.9% | TRPC6 act confirm inactive
CN(C(=O)COC(=O)CNC(=O)c1ccc2ccccc2c1)c1c(N)n(Cc2ccccc2)c(=O)[nH]c1=O	none
CC(C)(CSc1ccccn1)NS(=O)(=O)c1ccccc1	none
CN(C)CCCNS(=O)(=O)c1ccc(NC2CCCCCC2)c([N+](=O)[O-])c1	none
CN(C)CCCn1c(=S)[nH]c2ccccc2c1=O	none
CC1=C(C)CC(C(=O)NCCc2ccc(F)cc2)C(C(=O)O)C1 (stereo unspecified)	none
OCC1(CC2CCCCO2)CCN(C/C=C/c2ccccc2)CC1 (stereo unspecified)	none
O=C(NCCCn1ccnc1)c1cc2cc([N+](=O)[O-])ccc2oc1=O	TRPC6 inh -5 | HEK293 MPD ctr-2 -83% | HEK293 MPD ctr 2-2 inactive | TRPC4 ctr mod -15% | TRPC4/MOR inh 2 inactive | TRPC6 inh conf inactive | TRPC6 act confirm inactive
Cn1c(=O)cc(OCCCC(=O)NCCN2CCN(c3ccccc3F)CC2)c2ccccc21	none
CCOc1cc(C2Nc3cccc4cccc(c34)N2)ccc1O	TRPC6 inh -5.9 | HEK293 MPD ctr-2 -122% | HEK293 MPD ctr 2-2 inactive | TRPC4 ctr mod -28% | TRPC4/MOR inh 2 57% | TRPC6 inh conf 41% | TRPC6 act confirm inactive
CC(C)c1ccc2c(c1)CCC1C(C)(CN)CCCC21C (stereo unspecified)	Kir21 block -6.1, TRPC6 inh -6.4 | HEK293 MPD ctr-2 -82% | HEK293 MPD ctr 2-2 inactive | TRPC4 ctr mod -12% | TRPC4/MOR inh 2 81% | TRPC6 inh conf 58% | TRPC6 act confirm inactive
O=C1CN(c2nc(-c3ccccc3)c3cc(Cl)ccc3n2)c2ccccc2N1	none

Compound activity from PubChem.
